Measured values taken from ChEMBL document CHEMBL3351328.
pIC50: −log10 of the molar value. Blank lines part the entries; values can stand above or below the compound they belong to.

Assays:
[1] = target: Inosine-5'-monophosphate dehydrogenase 2 (Homo sapiens) (UniProt P12268); assay: Inhibition of human IMPDH2 assessed as reduction in NADH production at 5 uM
[2] = target: T1, Inosine-5'-monophosphate dehydrogenase (Cryptosporidium parvum, UniProt Q8T6T2); assay: Inhibition of Cryptosporidium parvum IMPDH assessed as reduction in NADH production
T1 sequence (Q8T6T2 whole entry): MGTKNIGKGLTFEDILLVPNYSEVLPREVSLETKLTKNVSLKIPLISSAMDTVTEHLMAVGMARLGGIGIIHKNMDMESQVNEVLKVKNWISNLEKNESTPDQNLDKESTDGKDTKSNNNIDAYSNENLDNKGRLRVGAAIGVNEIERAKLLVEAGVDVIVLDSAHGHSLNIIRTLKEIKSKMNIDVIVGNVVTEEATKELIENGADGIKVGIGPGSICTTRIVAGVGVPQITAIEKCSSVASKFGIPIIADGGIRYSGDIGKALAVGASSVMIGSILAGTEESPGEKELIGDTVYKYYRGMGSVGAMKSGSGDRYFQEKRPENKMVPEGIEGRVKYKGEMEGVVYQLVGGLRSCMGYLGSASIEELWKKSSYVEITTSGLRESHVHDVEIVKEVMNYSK
Procedure, shortened: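 Purified expressed CpIMPDH enzyme; activity followed by NADH production. IC50 taken as the average of three independent experiments unless otherwise noted.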

Sequence of Inosine-5'-monophosphate dehydrogenase 2 (Homo sapiens) (P12268 2-514 limits assumed): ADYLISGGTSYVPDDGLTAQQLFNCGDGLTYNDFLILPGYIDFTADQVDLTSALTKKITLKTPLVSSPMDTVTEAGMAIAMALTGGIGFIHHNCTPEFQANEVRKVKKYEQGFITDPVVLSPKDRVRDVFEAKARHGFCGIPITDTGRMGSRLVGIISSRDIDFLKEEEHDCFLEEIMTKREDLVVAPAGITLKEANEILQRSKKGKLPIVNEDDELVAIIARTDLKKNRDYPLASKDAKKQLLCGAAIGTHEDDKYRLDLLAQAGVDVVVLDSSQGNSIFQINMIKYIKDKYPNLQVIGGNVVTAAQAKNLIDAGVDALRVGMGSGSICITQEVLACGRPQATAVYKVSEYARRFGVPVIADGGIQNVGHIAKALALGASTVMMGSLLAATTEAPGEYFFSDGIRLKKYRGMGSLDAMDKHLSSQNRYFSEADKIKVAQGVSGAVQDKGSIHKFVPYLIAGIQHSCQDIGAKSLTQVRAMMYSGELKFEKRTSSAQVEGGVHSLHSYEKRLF

Structure (SMILES): COc1cc(NC(=O)Cn2ncc3c2-c2ccccc2CC3)ccc1Cl
- inhibition [1]: < 20%
- pIC50 [2]: 7.00

Structure (SMILES): COc1cc(NC(=O)Cn2ncc3c2-c2ccccc2OC3)ccc1Cl
- inhibition [1]: < 20%
- pIC50 [2]: 7.15

Structure (SMILES): COc1ccc(NC(=O)Cn2ncc3c(=O)oc4ccccc4c32)cc1OC
- pIC50 [2]: 5.60

- pIC50 [2]: < 5.30
Structure (SMILES): O=C(Cn1ncc2c(=O)oc3ccccc3c21)Nc1ccc(Cl)cc1Cl

Structure (SMILES): O=C(Cn1ncc2c(=O)oc3ccccc3c21)Nc1ccc(F)cc1
- inhibition [1]: < 20%
- pIC50 [2]: 6.34

Structure (SMILES): COc1cc(NC(=O)C(C)n2ncc3c(=O)oc4ccccc4c32)ccc1Cl (stereo unspecified)
- inhibition [1]: < 20%
- pIC50 [2]: 7.20

Structure (SMILES): O=C(Cn1ncc2c(=O)oc3ccccc3c21)Nc1ccc2[nH]cnc2c1
- pIC50 [2]: 5.60

Structure (SMILES): O=C(Cn1ncc2c(=O)oc3ccccc3c21)Nc1ccc(C(F)(F)F)cc1
- inhibition [1]: < 20%
- pIC50 [2]: 6.24

Structure (SMILES): O=C(Cn1ncc2c(=O)oc3ccccc3c21)Nc1ccc(Cl)c(Cl)c1
- inhibition [1]: < 20%
- pIC50 [2]: 7.36

Structure (SMILES): O=C(Cn1ncc2c(=O)oc3ccccc3c21)Nc1ccc2c(c1)OCCO2
- inhibition [1]: < 20%
- pIC50 [2]: 6.72

Structure (SMILES): COc1cccc(NC(=O)Cn2ncc3c(=O)oc4ccccc4c32)c1
- pIC50 [2]: 5.82

Structure (SMILES): O=C(Cn1ncc2c(=O)oc3ccccc3c21)Nc1ccc2ccccc2c1
- inhibition [1]: < 20%
- pIC50 [2]: 7.17

- pIC50 [2]: < 5.30
Structure (SMILES): O=C(Cn1ncc2c(=O)oc3ccccc3c21)Nc1ccc2[nH]ccc2c1

Structure (SMILES): O=C(Cn1ncc2c(=O)oc3ccccc3c21)Nc1ccc2cc[nH]c2c1
- inhibition [1]: < 20%
- pIC50 [2]: 6.92

- pIC50 [2]: < 5.30
Structure (SMILES): COc1cc(N(C)C(=O)Cn2ncc3c(=O)oc4ccccc4c32)ccc1Cl

Structure (SMILES): COc1cc(NC(=O)Cn2ncc3c(=O)oc4cc(C)ccc4c32)ccc1Cl
- pIC50 [2]: 5.70

- pIC50 [2]: < 5.30
Structure (SMILES): O=C(Cn1ncc2c(=O)oc3ccccc3c21)Nc1ccccc1Cl

- pIC50 [2]: < 5.30
Structure (SMILES): O=C(Cn1ncc2c(=O)oc3ccccc3c21)Nc1cccc(Cl)c1

Structure (SMILES): COc1cc(NC(=O)Cn2ncc3c(=O)oc4ccccc4c32)ccc1Cl
- inhibition [1]: < 20%
- pIC50 [2]: 7.70

Structure (SMILES): O=C(Cn1ncc2c(=O)oc3ccccc3c21)Nc1ccc2ncccc2c1
- inhibition [1]: < 20%
- pIC50 [2]: 7.10
